Hits are enriched below; roughly 1.7% of the tested compounds scored in any of these assays.
rRNA inh HTS – inhibitors of bacterial rRNA selective over humanized ribosomes; E. coli WT GFP vs humanized-ribosome RFP mutants, fluorescence, 24 h; active compounds read low; DMSO median 0, no signal -100; AID 720706; actives 1.6% (n = 350,000); GFP signal change (wild-type ribosome), % (concentration not given with the values);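 active = significant combined selectivity score with lowered wild-type GFP, culture density cut under 30%, mutant RFP and density less affected; inactive = any of these conditions unmet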
CaV13 FRET inh – Disruptors of the CACNA1D IQ motif to Ca2+-dependent inactivation inhibitor domain association, primary screening, Förster resonance energy transfer in intact living …; inhibition, % at 12.3 µM; actives 0.098% (n = 340,000); AID 743397; HEK cells, CFP/YFP FRET ICDI-IQ, plate reader, 10 min; percent FRET-ratio fall versus neutral wells;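 active = mean replicate inhibition of at least 30% and at least 1% of replicates passing that level; inconclusive = only one of the two criteria is met; inactive = neither criterion is met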;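 note: 0% = median of the neutral control wells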
F508del corr – CFTR F508del correction in bronchial cells. CFBE cells, YFP halide quenching; stimulated with forskolin plus potentiator P3; % fluorescence drop versus neutral controls. activity (quench increase), % at 7.58 µM. actives 0.36% (n = 350,000). AID 720511;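 active = mean added fluorescence quench of at least 8% versus neutral control, with both replicates also reaching 8%; inconclusive = only one of the mean or replicate conditions met; inactive = mean below 8% and not both replicates reaching 8%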;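 note: cells transiently co-express mutant CFTR-F508del with the halide-sensitive YFP; corrector assay measuring rescue of mutant channel to the surface after 24 h compound exposure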
Cneo AK release – Cryptococcus neoformans lysis via adenylate kinase release; C. neoformans lysis, adenylate kinase release luminescence, 4 h; normalised: neutral wells 0, clomiphene wells 100; lysis activity, % at 15 µM; actives 0.2% (n = 360,000); AID 651654;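 active = mean lysis activity across replicates of at least 80%, whatever share of replicates individually reach that level; inactive = mean lysis activity below 80%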
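Material – Cryptococcus neoformans yeast cells · Quantity – 5 × 10^6 yeast cells/mL · Buffer or medium – YPD medium · Compound – single dose · Timing – 4 h static compound exposure, 37 °C, read 1 h post-reagent · Signal – adenylate kinase release luminescence · Read-out basis – lysis from increased AK signal · Benchmarks – Clomiphene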
AID977621 – growth inhibition of wild-type GFP E. coli, dose response, H69 mutant RFP, cherry-pick | shares compounds with rRNA inh HTS | E. coli wild-type GFP strain growth, fluorescence, 24 h | activity change, negative = inhibition at 50 µM | 1,900 tested, under 10 active;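 active = Wild-type ribosome reporter drop at least double the humanized mutant ribosome reporter drop, growth loss under a set limit; inconclusive = no clear call, values can overlap the other calls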;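 note: wild-type GFP and H69 mutant RFP strains grown together 50/50 in each well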
AID977628 – E. coli growth inhibition, wild-type GFP versus h24 humanized RFP strain, dose response, h24 mutant RFP vs wild-type GFP, cherry-pick | shares compounds with rRNA inh HTS | E. coli WT GFP strain growth, fluorescence, 24 h | activity change, negative = inhibition at 50 µM | 1,900 tested, under 10 active;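 active = compound lowering the normal-ribosome reporter at least twice as much as the humanized-ribosome reporter, growth loss under a set limit; inconclusive = no clear call, values can overlap the other calls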;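 note: wild-type GFP and h24 humanized RFP strains co-cultured 1 to 1 per well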
Numbers without * were called inactive; ? = inconclusive; . = not tested or not shown.

SMILES	rRNA inh HTS	CaV13 FRET inh	F508del corr	Cneo AK release	AID977621	AID977628
Cc1ccc(NC(=O)c2ccc([N+](=O)[O-])s2)cc1S(=O)(=O)N1CCOCC1	-40*	-5	-3	-1	?	-12
COc1cccc(C(=O)NC2CC3CCCC(C2)N3S(=O)(=O)c2ccccc2)c1 (stereo not drawn)	-31*	-4	-2	.	?	.
CCOC(=O)c1c2c3c(cccc3[nH]c1=O)C(=O)c1ccccc1-2	22	-1	2	-6	.	.
O=C(O)c1cccnc1SCc1ccccc1Cl	-22*	9	-1	0	-9.8	.
Cc1cc(C(N)=O)nn1-c1c(Cl)cc(Cl)cc1Cl	-31*	1	0	.	-3.5	.
CNC(=O)C[C@H]1CC[C@H]2[C@@H](COc3ccc(NC(=O)c4ccno4)cc3C(=O)N2C)O1	5	.	-1	-3	.	.
C[C@@H]1CN([C@@H](C)CO)C(=O)c2cc(NC(=O)C3CCCCC3)ccc2O[C@@H]1CN(C)C(=O)Nc1ccc(F)cc1	-4	.	-3	0	.	.
C[C@H](CO)N1C[C@H](C)[C@H](CN(C)S(=O)(=O)c2ccc(F)cc2)Oc2ncc(C#CC3CCCCC3)cc2C1=O	3	.	5	-1	.	.
COC(=O)c1c(C)oc(C)c1S(=O)(=O)NC(c1ccccc1)c1ccccc1	-35*	7	-1	7	-21	.
N#C[C@H]1[C@@H](c2ccccc2C2=CCCC2)[C@@H](CO)N1C(=O)NC1CCCC1	-5	.	-1	.	.	.
COCC(=O)N(C)C[C@H]1Oc2ncc(-c3cccc(OC)c3)cc2C(=O)N([C@@H](C)CO)C[C@@H]1C	3	.	0	0	.	.
CN1C(=O)c2cc(NC(=O)c3cnccn3)ccc2OC[C@H]2O[C@@H](CC(=O)NCC3CC3)CC[C@@H]21	2	.	-1	.	.	.
CN(C)CCN(C(=O)c1ccc2c(c1)OCCO2)c1nc2ccc(Cl)cc2s1	-1	-3	2	1	.	.
CCC(CO)Oc1cc(NC(=O)c2cccc(OC)c2)c2ncn(C(C)C)c2c1 (stereo not drawn)	-17	-2	4	-1	.	.
Cc1cc(C)n(CC(O)COc2ccc3ccccc3c2)n1 (stereo not drawn)	-29*	-14	2	.	-16	.
COc1cc(OC)cc(C(=O)N[C@H](C(=O)OCC(=O)Nc2ccc(F)c(F)c2F)C(C)C)c1	-20*	-1	-3	4	?	.
C[C@@H]1CN([C@@H](C)CO)C(=O)c2cccc(NC(=O)c3cnccn3)c2O[C@H]1CN(C)S(=O)(=O)c1ccccc1	0	.	0	.	.	.
C[C@@H]1CN([C@@H](C)CO)C(=O)c2cccc(NC(=O)Nc3ccccc3)c2O[C@H]1CN(C)Cc1ccc(Cl)c(Cl)c1	-2	.	2	0	.	.
C[C@H](CO)N1C[C@H](C)[C@@H](CN(C)S(=O)(=O)c2cn(C)cn2)Oc2c(NC(=O)CCCN(C)C)cccc2C1=O	4	.	.	.	.	.
CCC[N+]1(CC#CC(O)(c2ccccc2)C2CCCCC2)CCCCC1 (stereo not drawn)	-36*	-4	-2	.	-4.8	-11
CC1CN(S(=O)(=O)c2ccc(C(=O)O)cc2)CC(C)O1 (stereo not drawn)	11	-13	-2	.	.	.
COc1ccc2c3c(n(C)c2c1)[C@H](CO)N(C(=O)CN1CCOCC1)CC31CCN(C(=O)CC2CC2)CC1	-3	.	.	.	.	.
CC(C)(Nc1ccccc1)C(=O)c1ccccc1	-20*	-5	-1	-3	-2.9	?
O=C(CC1C(=O)N(c2ccc(Cl)cc2)C(=S)N1CCc1ccncc1)Nc1ccc(F)cc1 (stereo not drawn)	-21*	-8	0	3	-6.7	.
COc1ccccc1Cc1c(-c2ccc(F)cc2)nc2ccc(Br)cn12	-24*	-4	1	0	-13	-12
SMILES	rRNA inh HTS	CaV13 FRET inh	F508del corr	Cneo AK release	AID977621	AID977628
COc1ccc(CN2C(=O)CC(Cc3cc(C)cc(C)c3)C2=O)cc1OC (stereo not drawn)	-20*	-3	.	.	-7.8	.
CC(NC(=O)c1ccncc1)c1ccc(Cl)cc1Cl (stereo not drawn)	-33*	-20	1	-1	-2.2	-7.2
COC(=O)CN1C(=S)N(c2ccc(F)cc2)C(=O)C1CC(=O)Nc1ccc(OC)cc1 (stereo not drawn)	-22*	-5	0	2	.	-13
CC(=O)N1CC2(C1)[C@H](c1ccc(-c3ccc(C#N)cc3)cc1)[C@@H](CO)N2CCC(F)(F)F	-4	.	5	.	.	.
O=C(Cc1cccnc1)N[C@H]1CC[C@H](CCNS(=O)(=O)c2ccccc2Cl)O[C@H]1CO	1	.	-1	.	.	.
COc1c(Br)cc([N+](=O)[O-])c(OC)c1C(=O)NC(=O)Nc1c(Cl)cccc1Cl	-38*	-22	1	0	.	.
O=C(Nc1ccc([N+](=O)[O-])cc1)c1ccc(S(=O)(=O)N2CCCC2)cc1	10	-2	-1	4	.	.
CCCNC(=O)N1CC2(CN(S(=O)(=O)c3cccc(OC)c3)C2)c2c(n(C)c3cc(OC)ccc23)[C@@H]1CO	-4	.	.	.	.	.
CC(OC(=O)CCc1c[nH]c2ccccc12)C(=O)c1ccccc1 (stereo not drawn)	-25*	-2	-5	.	.	?
COc1ccc(OC)c(NC(=O)c2c3c(nc4ccccc24)CCC3)c1	-22*	-3	-1	5	.	?
CNC[C@H]1Oc2c(NC(=O)CCC(F)(F)F)cccc2C(=O)N([C@H](C)CO)C[C@@H]1C	3	.	.	.	.	.
COC(=O)C1CCN(C(=O)c2ccc(OC)c(S(=O)(=O)N3CCCc4ccccc43)c2)CC1	-14*	-7	-3	0	-8.4	?
CCN(CC)S(=O)(=O)c1cc(NC(=O)c2n[nH]c(=O)c3ccccc23)ccc1C	4	-6	-2	0	.	.
N#Cc1ccc2[nH]cc(C3c4cc(F)ccc4C=C(c4ccsc4)N3c3ccc(C#CCCO)cc3)c2c1 (stereo not drawn)	-25	-5	-1	.	.	.
Cc1noc(NS(=O)(=O)c2ccc(NC(=O)c3cc(-c4ccccc4Cl)nc4ccccc34)cc2)c1C	-24*	4	-1	.	-15	.
CS(=O)(=O)Nc1ccc2c(c1)[C@@H]1C[C@H](CC(=O)NCc3ccccc3)O[C@@H](CO)[C@@H]1O2	2	.	-3	55	.	.
COc1cccc(-c2ccc3n(c2=O)C[C@@H]2[C@@H](CO)[C@H](C(=O)N(C)C)N(C(=O)C4CCC4)[C@H]32)c1	1	.	-1	-2	.	.
COc1ccc(NC(=O)Nc2cccc3c2O[C@H](CN(C)S(=O)(=O)c2ccc(C)cc2)[C@H](C)CN([C@@H](C)CO)C3=O)cc1	-19*	.	-4	-6	.	?
O=C(/C=C/Nc1ccc(Oc2ccccc2)cc1)c1ccco1	-25*	-7	1	.	.	.
COC(=O)c1ccc(CN2CC(=O)N3[C@H](CO)[C@@H](c4ccc(Br)cc4)[C@@H]3C2)cc1	0	.	-1	.	.	.
Cc1cc(C(=O)COC(=O)CNC(=O)c2ccccc2)c(C)n1CC1CCCO1 (stereo not drawn)	-20*	-20	-1	.	-4.9	-10

Source: PubChem BioAssay (Broad Institute)
